Results collected from several papers.
Protocols differ between the studies behind these lines.

NCCOCC(=O)N1CCC[C@H](C(=O)NCc2nc(-c3ccc(C(F)(F)F)cc3)cs2)C1  AUC (male Sprague-Dawley rat, plasma; oral, 3 mg/kg): 0.071 µM·h
C=C(CC(=O)OCc1oc(=O)oc1C)C(=O)O  Papp (PAMPA; 10 µM, 4 h): ~15 ×10⁻⁶ cm/s
CCOCC(=O)N1CCC[C@H](C(=O)NCc2nc(-c3ccc(C#N)nc3)cs2)C1  AUC (male Sprague-Dawley rat, plasma; oral, 3 mg/kg): 21 µM·h
C=C(CC(=O)OCOC(=O)OC(C)C)C(=O)OCOC(=O)OC(C)C  Papp (PAMPA; 10 µM, 4 h, pH 7.4): > 10 ×10⁻⁶ cm/s
CCOCC(=O)N1CCC[C@H](C(=O)NCc2nc(-c3ccc(C)nc3)cs2)C1  AUC (male Sprague-Dawley rat, plasma; oral, 3 mg/kg): 32 µM·h
Cc1c(S(=O)(=O)N2CCn3nccc3C2)cc(C(=O)NCc2c(F)ccnc2N2CCCC2)n1C  Papp (PAMPA): 16.8 ×10⁻⁶ cm/s
COc1nc(-c2cccc(-c3ccccc3)c2C)ccc1CNCCNC(=O)CCCCCCCCCCC(=O)N1CCN(CCNC(=O)c2cc3c(=O)n4cccc(C)c4nc3n(CCc3cccs3)c2=N)CC1  AUC(0-t) (male Sprague-Dawley rat, plasma; intraperitoneal, 4 mg/kg): 2440 ng·h/mL
C[C@H]1Oc2cc(cnc2N)-c2c(nn(C)c2C#N)CN(C)C(=O)c2ccc(F)cc21  AUC(0-inf) (male Sprague-Dawley rat, plasma; oral, 5 mg/kg, single dose): 1870 ng·h/mL
CN(C)C(=O)c1cc2cnc(Nc3ccc(N4CCNCC4)cn3)nc2n1C1CCCC1  AUC (male Sprague-Dawley rat, plasma; intraperitoneal, 100 mg/kg): 12200 ng·h/mL
